Bioassay records as filed in PubChem.
Compounds with a hit are over-represented: about 3.7% of the library has one in this group of screens.
EP2 modulator – modulators of human EP2 prostaglandin E2 receptor; P43116; actives 0.83% (n = 260,000); AID 940; induction, % at 25 µM; EP2-expressing cells, cAMP HTRF FRET, PGE2 co-stimulation;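 active means compounds whose cAMP rise, as percent of the full-agonist control response, exceeds 60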;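 further: rat C6 glioma line stably carrying human EP2 under a CMV promoter; the protocol text gives 20 µM as final concentration; 100% = response of wells given 1 µM PGE2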
OX1R antag-1 – human HCRTR1 antagonism. O43613. CHO/OX1R cells, Fluo-8 calcium fluorescence, orexin A. inhibition, % at 5 µM. actives 0.43% (n = 330,000);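 active means inhibition above its plate's threshold, mean inhibition of all tested compounds on the plate plus 3 SD, cut at about 37% in these data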;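 further: 0% = orexin A challenge wells and 100% = SB-334867-A antagonist wells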
Target sequence (O43613 whole entry, looked up): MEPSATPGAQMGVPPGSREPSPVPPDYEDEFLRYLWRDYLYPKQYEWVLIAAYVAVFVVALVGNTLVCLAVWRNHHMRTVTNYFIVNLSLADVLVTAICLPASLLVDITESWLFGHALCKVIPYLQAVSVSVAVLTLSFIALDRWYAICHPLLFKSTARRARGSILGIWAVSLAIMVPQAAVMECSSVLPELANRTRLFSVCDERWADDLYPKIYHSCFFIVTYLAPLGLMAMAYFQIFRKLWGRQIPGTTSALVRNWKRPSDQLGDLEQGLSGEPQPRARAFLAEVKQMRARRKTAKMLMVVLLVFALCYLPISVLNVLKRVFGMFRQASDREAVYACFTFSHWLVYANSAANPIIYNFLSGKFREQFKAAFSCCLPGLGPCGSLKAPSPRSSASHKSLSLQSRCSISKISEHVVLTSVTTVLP
OX1R antag-2 – blocks the human orexin 1 receptor | actives 1.8% (n = 330,000) | OX1R-expressing cells, FRET antagonist read-out | AID 485270 | O43613 | inhibition, % at 6.6 µM; in the data active means inhibition mostly above about 38%, no sharp cut-off; inactive means mostly below about 40%;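 further: 0% = agonist challenge alone and 100% = reference antagonist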
GPR7 antag – blocks human GPR7 receptor signaling. P48145. GPR7-expressing cells, fluorescence antagonist assay. inhibition, % at 4.4 µM. actives 1.1% (n = 290,000). AID 1861; in the data active means inhibition above about 16%, passing the limit was not always enough;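 further: cells stimulated with the agonist NPW; 0% = agonist with vehicle and 100% = vehicle without agonist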
Target sequence (P48145 whole entry, looked up): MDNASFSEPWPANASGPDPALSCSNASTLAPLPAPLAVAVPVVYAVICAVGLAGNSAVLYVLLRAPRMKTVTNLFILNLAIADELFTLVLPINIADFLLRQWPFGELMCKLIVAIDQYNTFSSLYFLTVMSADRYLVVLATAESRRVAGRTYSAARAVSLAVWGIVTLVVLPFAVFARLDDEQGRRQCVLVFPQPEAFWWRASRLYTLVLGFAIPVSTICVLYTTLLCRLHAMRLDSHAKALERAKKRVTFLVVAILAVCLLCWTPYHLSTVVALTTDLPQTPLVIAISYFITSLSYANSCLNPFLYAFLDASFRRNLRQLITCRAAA
CHO parental Ca – signal in parental CHO cells, OX1R antagonist counter-screen. AID 463079. parental CHO-K1, ATP-induced calcium, Fluo-8 fluorescence. actives 0.63% (n = 330,000). inhibition, % at 5.6 µM;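 active means inhibition above that plate's mean sample inhibition plus 3 SD, cut at about 26% in these data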;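 further: 0% = ATP-challenged DMSO wells and 100% = DMSO wells without ATP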
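Test system: parental CHO cells; detection: calcium-sensitive Fluo-8 fluorescence; evaluation: percent inhibition of calcium signal; also added: ATP as calcium-mobilizing challenge; repeats: one well per compound; control set: ATP-challenged DMSO wells low, unchallenged DMSO wells high; compound: single nominal dose of 5.6 µM per compound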
EP2 antag – blocks the human prostaglandin E2 receptor EP2; C6 glioma cells expressing human EP2, cAMP TR-FRET; cells stimulated with saturating PGE2; inhibition, % at 25 µM; actives 0.52% (n = 260,000);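 active means percent inhibition above 40 after rounding to a whole number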;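 further: rat C6 glioma host cells with rolipram phosphodiesterase inhibitor present; the protocol text gives 20 µM as final concentration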
GPR7 antag conf – human GPR7 antagonism, confirmation assay | shares compounds with GPR7 antag | inhibition, % at 4.4 µM | GPR7-expressing cells, calcium fluorescence antagonist mode | actives 52% (n = 2,400); in the data active means inhibition above about 24%;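 further: stimulated with the GPR7 agonist NPW; 0% = agonist plus vehicle and 100% = vehicle alone without agonist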
MCHR1 antag – MCHR1 (human) antagonism in GPR7 counter-screen; MCHR1-expressing cells, fluorescence antagonist assay; inhibition, % at 4.4 µM; shares compounds with GPR7 antag; actives 62% (n = 2,400); AID 2148; in the data active means inhibition above about 22%;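 further: 0% = vehicle with agonist and 100% = vehicle without agonist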
OX1R Fluo8 conf – OX1R (human) antagonism, confirmed | AID 492963 | inhibition, % at 5 µM | shares compounds with OX1R antag-1 | actives 38% (n = 1,100) | CHO/OX1R cells, orexin A calcium Fluo-8 fluorescence; in the data active means inhibition above about 29%;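 further: 0% = agonist challenge alone and 100% = reference antagonist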
CHO Ca triplic – counter-screen: parental CHO calcium response change, triplicate. shares compounds with OX1R antag-1. parental CHO-K1, ATP-induced calcium, Fluo-8 fluorescence. inhibition, % at 5.6 µM. actives 9.3% (n = 1,100);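 active means inhibition above a per-plate limit, the mean inhibition of that plate's test compounds plus 3 SD, cut at about 25% in these data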;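 further: 0% = ATP challenge with DMSO and 100% = DMSO without ATP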
OX1R HTRF conf – confirmation of human orexin 1 receptor antagonists, HTRF format | shares compounds with OX1R antag-2 | OX1R-expressing cells, HTRF antagonist assay | inhibition, % at 6.6 µM | actives 49% (n = 1,800); in the data active means inhibition above about 55%;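 further: CHO cells expressing OX1R stimulated with orexin A at about EC80; 0% = agonist challenge alone and 100% = reference antagonist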
CHO-K1 HTRF cnt – counter-screen: parental CHO-K1 HTRF response; shares compounds with OX1R antag-2; parental CHO-K1 cells, HTRF counterscreen; inhibition, % at 6.6 µM; actives 48% (n = 1,800); in the data active means inhibition above about 17%;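 further: 0% = agonist challenge with vehicle and 100% = vehicle alone without agonist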
The depositor's hits bear a star; . = no result given.

SMILES	EP2 modulator	OX1R antag-1	OX1R antag-2	GPR7 antag	CHO parental Ca	EP2 antag	OX1R HTRF conf	CHO-K1 HTRF cnt	others
CN1[C@H]2CC[C@@H]1C(C(=O)N1CCOCC1)=C(O)C2	.	12	2	.	-1	.	.	.
Nc1cc(Cl)c2nonc2c1[N+](=O)[O-]	11	31	113*	5	25	6	85*	85*
C[n+]1ccc(-c2ccccc2)c2ccccc21	.	4	96*	.	-1	.	76*	84*
O=c1[nH]c(O)c(N=Nc2ccc([N+](=O)[O-])cc2)c(=O)[nH]1	-17	-25	89*	-3	2	5	62*	99*
Cc1ccc(N/N=C/c2c(O)n(-c3ccccc3)c(=O)[nH]c2=O)cc1	-32	-32	23	3	-16	4	.	.
COc1ccc(CN2C(=O)NC(=O)/C(=C\c3ccco3)C2=O)cc1	-86	-6	7	-11	-5	16	.	.
CCc1nnc(NC(=O)CCc2nc(C3=CCN(C)CC3)no2)s1	.	-1	98*	-13	-4	9	14	11
O=[N+]([O-])c1ccc(N2CCCC2)c2ccncc12	-37	-16	87*	-3	-3	2	44	69*
CCn1ncc(CN(CCc2ccccc2)Cc2cccs2)c1C	44	.	.	.	.	2	.	.
CN1CCN(c2ccc([N+](=O)[O-])c3cccnc23)CC1	-38	-21	128*	12	-16	.	43	64*
CCCCN1C(=N)C(CC)(CC)C(=O)NC1=O	7	2	11	-2	-12	5	.	.
COc1cc2c(cc1OC)[C@@]13CCN4CC5=CCOC6CC(=O)N2C1[C@H]6[C@H]5C[C@H]43 (some centres undefined)	5	.	.	.	.	9	.	.
CCC(=NCCc1c[nH]c2ccccc12)c1c(O)n(-c2ccc(C)cc2)c(=O)[nH]c1=O	-38	-22	7	-8	-9	10	.	.
CCCC[N+]1(C)[C@@H]2CC(OC(=O)[C@H](CO)c3ccccc3)C[C@H]1[C@@H]1O[C@@H]12 (some centres undefined)	23	-8	7	-7	-5	12	.	.
CC(=O)N1CN2CN(C(C)=O)CC(C(=O)c3ccccc3)(C2)C1	9	-16	13	-1	5	15	.	.
O=C1OC(c2ccc([N+](=O)[O-])cc2)=N/C1=C/N1CC2CC(C1)c1cccc(=O)n1C2 (centres undefined)	-24	-5	80*	-6	-16	3	25	18*
CC(=O)N1CN2CN(C(C)=O)CC(C(=O)c3ccc([N+](=O)[O-])cc3)(C2)C1	26	-8	93*	-6	-3	12	58*	52*
COC(=O)C1=C(c2ccc(F)cc2OCc2ccccc2)C[C@@H]2CC[C@H]1N2C(=O)NCc1cccc(OC)c1	.	19	15	.	-30	.	.	.
CCCCn1c(N)c(C(=O)OCC2CCCO2)c2nc3ccccc3nc21 (centres undefined)	23	78*	100*	19	-23	2	34	14	OX1R Fluo8 conf=-3;CHO Ca triplic=-5
CN(C)P1(N(C)C)=Nc2c(c(N)nn2C)C(c2ccccc2)=N1	6	89*	18	-8	-10	.	.	.	OX1R Fluo8 conf=3;CHO Ca triplic=2
COc1ccc(-c2nn(CCC#N)cc2C(=O)Nc2ccccc2Br)cc1	.	-27	11	-12	-18	.	.	.
CCOc1cc2c(cc1OCC)-n1cccc1C(c1ccc(C)cc1C)NC2 (centres undefined)	.	-35	-6	38*	-22	.	.	.	GPR7 antag conf=19;MCHR1 antag=23*
O=C(O)COc1cc(Cl)c(Cl)cc1Cl	13	.	.	.	.	13	.	.
Cc1ccc(OP(N)(=O)Oc2ccc(C)cc2)cc1	-38	-12	20	-6	3	4	.	.
Cc1ccc(C(=O)O)cc1N=Nc1c(O)[nH]c(=O)[nH]c1=O	24	4	154*	-8	-3	7	57*	101*
SMILES	EP2 modulator	OX1R antag-1	OX1R antag-2	GPR7 antag	CHO parental Ca	EP2 antag	OX1R HTRF conf	CHO-K1 HTRF cnt	others
COc1cc(C=C2C(=O)NC(=O)NC2=O)ccc1OCc1ccc([N+](=O)[O-])cc1	-24	.	.	-1	.	3	.	.
COC(=O)C1=C(c2ccc(F)cc2OCc2ccccc2)C[C@@H]2CC[C@H]1N2C(=O)NCCOc1ccccc1Cl	.	56*	31	.	-23	.	.	.	OX1R Fluo8 conf=19;CHO Ca triplic=-18
CC1(C)N=C(c2ccccc2)[C@@H]2C(c3ccc([N+](=O)[O-])cc3)N21 (some centres undefined)	-12	4	38	-2	-5	4	.	.
CCCCCCC[n+]1ccc(-c2cc[n+](CCCCCCC)cc2)cc1	39	-10	140*	0	-10	9	60*	91*
COc1ccc(-n2c(O)c(/C=C/C=Nc3ccccc3)c(=O)[nH]c2=O)cc1	-25	45*	34	5	19	7	.	.	OX1R Fluo8 conf=25;CHO Ca triplic=32*
CN(C)C1(CNC(=O)Nc2ccc(Cl)c(Cl)c2)CCCCC1	.	-13	19	30*	-19	.	.	.	GPR7 antag conf=43*;MCHR1 antag=47*
O=[N+]([O-])c1cc(F)c(N2CCCCCC2)cc1N1CCNCC1	-46	-24	15	16	-17	12	.	.
Cc1ccc(C)c(NP(=O)(Oc2ccccc2)Oc2ccccc2)c1	.	81*	42*	5	14	.	58*	13	OX1R Fluo8 conf=12;CHO Ca triplic=-14
O=[N+]([O-])c1ccc(N2CCNCC2)c2ncccc12	-3	.	.	3	.	.	.	.
CCN1CCN(c2ccc([N+](=O)[O-])cc2C(=O)OC)CC1	4	3	37	-13	-11	5	.	.
O=C1NC(=O)N(c2ccc3c(c2)OCO3)C(=O)/C1=C\c1ccc(-c2ccccc2C(=O)O)o1	-13	-14	32	-19	-4	9	.	.
Cc1ccc(N=Nc2c(O)[nH]c(=O)[nH]c2=O)c([N+](=O)[O-])c1	34	-8	124*	-2	-3	4	38	56*
O=C1NC(=O)C(=Cc2ccc(N3CCOCC3)o2)C(=O)N1	32	-15	92*	-6	3	7	50	99*
CCOC(=O)Cn1cc([N+](=O)[O-])nc1[N+](=O)[O-]	-4	-14	92*	-5	0	18	42	53*
O=C(O)c1cccc(N=Nc2c(O)[nH]c(=O)[nH]c2=O)c1	18	3	138*	-3	-13	7	62*	92*
O=C(NC(Oc1ccccc1)C(Cl)(Cl)Cl)c1ccccc1 (centres undefined)	42	-22	46	-10	-7	2	.	.
COc1cccc(N2C(=O)/C(=C/c3ccc(C)o3)C(=O)NC2=S)c1	.	0	-10	5	1	.	.	.
